# mIAP block – blocks mouse intestinal alkaline phosphatase | purified mouse IAP, CDP-Star luminescence, 30 min | inhibition, % at 10 µM | 330,000 tested, 0.2% active | AID 2806;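 active means inhibition of at least 40% at 10 µM in the primary screen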;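 further: plate controls were DMSO with enzyme for no effect and no enzyme wells for full effect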
# hIAP block – blocks human intestinal alkaline phosphatase; purified IAP, CDP-Star luminescence, 30 min; P09923; inhibition, % at 10 µM; 330,000 tested, 0.12% active;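 active means inhibition reaching a set limit with compound at 10 µM in the primary screen, cut at about 35% in these data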;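 further: plate controls were DMSO wells with enzyme for no effect and no-enzyme buffer wells for full effect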
# Target sequence (P09923 whole entry, looked up): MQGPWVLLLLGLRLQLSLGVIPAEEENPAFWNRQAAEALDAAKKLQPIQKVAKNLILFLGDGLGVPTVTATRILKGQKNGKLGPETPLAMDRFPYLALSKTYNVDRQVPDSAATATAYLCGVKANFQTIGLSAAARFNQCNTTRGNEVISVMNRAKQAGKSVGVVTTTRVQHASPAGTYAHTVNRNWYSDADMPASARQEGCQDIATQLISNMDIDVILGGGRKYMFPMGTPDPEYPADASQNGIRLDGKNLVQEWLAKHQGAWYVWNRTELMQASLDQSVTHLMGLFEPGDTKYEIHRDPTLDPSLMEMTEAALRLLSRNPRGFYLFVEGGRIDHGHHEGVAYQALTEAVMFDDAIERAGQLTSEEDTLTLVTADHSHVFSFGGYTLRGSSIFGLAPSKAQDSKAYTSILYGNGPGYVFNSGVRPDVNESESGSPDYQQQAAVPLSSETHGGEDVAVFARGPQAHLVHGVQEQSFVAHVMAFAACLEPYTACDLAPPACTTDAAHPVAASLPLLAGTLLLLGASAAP
# hIAP act – increases human intestinal alkaline phosphatase activity | P09923 | purified human IAP, CDP-Star luminescence, 30 min; stronger effect = higher value; 1 = vehicle-only enzyme, 0 = enzyme-free background | activation factor at 10 µM | 330,000 tested, 0.16% active | AID 2524;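 active means activation factor of the enzyme at least 2-fold when tested at 20 µM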
# bIAP inh – intestinal alkaline phosphatase (bovine) inhibition. purified bovine IAP, CDP-star luminescence, 30 min. inhibition, % at 20 µM. 190,000 tested, under 10 active. AID 1019;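 active means over 50% inhibition of intestinal alkaline phosphatase at 20 µM in the single-dose screen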
#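 System: Purified bovine intestinal alkaline phosphatase (IAP) enzyme | Input: IAP diluted 1/65,000,000 in the well | Also added: CDP-star chemiluminescent phosphatase substrate, 30 µM final | Dosing: 20 µM single dose | Times: Enzyme reaction for 30 min at room temperature | Detection: Luminescence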
# mIAP activ – mouse IAP activation; muIAP, CDP-Star luminescence, 30 min; stronger effect = higher value; 1 = vehicle-only enzyme signal, 0 = enzyme-free wells; activation factor at 10 µM; 330,000 tested, 0.24% active;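 active means activation factor of at least 2 at 20 µM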
#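 System: mouse IAP enzyme. Reagent: CDP-Star chemiluminescent phosphatase substrate. Benchmarks: DMSO wells, no-enzyme wells. Times: 30 min enzyme-substrate-compound incubation at room temperature. Detection: luminescence from enzymatic CDP-Star hydrolysis. Doses: test compounds delivered from DMSO solution.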
# bIAP act – intestinal alkaline phosphatase (bovine) activation; purified bovine IAP, CDP-star luminescence, 30 min; stronger effect = higher value; fold of DMSO-control signal, blank-subtracted; activation factor at 20 µM; 200,000 tested, 0.17% active; AID 1016;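 active means activation factor of 2 or more at 20 µM, a signal rise over negative controls twice the positive control's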
# Active calls of the source: *; i = inactive; nt = not tested or not shown. Most compounds without a hit are left out; they make up all but 0.72% or so of the library.
SMILES,mIAP block,hIAP block,hIAP act,bIAP inh,mIAP activ,bIAP act
CC(C)(C)c1ccc(S(=O)(=O)N2CCN(c3ccccn3)CC2)cc1,-5,-10,1.1,nt,1.1,nt
O=C(Cc1cccs1)NCCSc1c(-c2ccc(Cl)cc2)[nH]c2ccccc12,-154,10,0.9,-5,2.5*,1.1
Cn1c(CNC(=O)CNC(=O)c2ccccc2F)cc(=O)n(C)c1=O,3,8,0.92,nt,0.97,nt
CCCC(=O)OCCNc1cc(SCc2ccco2)c2nonc2c1[N+](=O)[O-],49*,7,0.93,30,0.51,0.7
CCN(C(=O)COC(=O)c1cc([N+](=O)[O-])ccc1N1CCOCC1)C1CCS(=O)(=O)C1 (stereo unspecified),2,-2,1,nt,0.98,nt
O=C(Nc1ccc(Cl)cc1)Nc1ccc(-c2cnco2)cc1,-105,6,0.94,nt,2*,nt
C[C@H](CO)N1C[C@H](C)[C@@H](CN(C)C(=O)Nc2ccc(C(F)(F)F)cc2)Oc2ccc(NC(=O)Nc3ccc(C(F)(F)F)cc3)cc2C1=O,-50,-9,1.1,nt,1.5,nt
Cc1ccc(C)c(CN2CCC(CNC(=O)Nc3ccc(Br)cc3F)CC2)c1,-221,-40,1.4,nt,3.2*,nt
COc1ccccc1CC(=O)Nc1ccc(S(=O)(=O)N2CC(C)CC(C)C2)cc1 (stereo unspecified),-51,-22,1.2,nt,1.5,nt
Fc1ccc(C(CCNCc2ccccn2)c2ccc(Cl)cc2)cc1 (stereo unspecified),-10,-31,1.3,nt,1.1,nt
CSCCC(NS(=O)(=O)c1ccccc1F)C(=O)N1CCCCCC1 (stereo unspecified),-5,-20,1.2,nt,1.1,nt
Cc1ccccc1-c1cn(-c2ccccc2)c(=S)[nH]1,4,10,0.9,nt,0.96,nt
CCN(Cc1ccncc1)C(=O)c1ccc(C)c(S(=O)(=O)N2CCCCC2)c1,-3,-12,1.1,nt,1,nt
O=C1N(c2ccccc2)C(c2ccccc2)C12CCCCC2 (stereo unspecified),5,nt,nt,nt,0.95,nt
N#Cc1c(N)sc2c1CCCCCC2,0,-6,1.1,35,0.99,0.6
COc1ccc(S(=O)(=O)N(C)C[C@H]2Oc3ccc(NC(=O)C4CC4)cc3C(=O)N([C@H](C)CO)C[C@@H]2C)cc1,12,10,0.9,nt,0.88,nt
CCOC(=O)Cc1cnc(NC(=O)CSc2nc(C)c(CC)c(=O)[nH]2)s1,1,2,0.98,-11,0.99,1.1
CCCC(=O)Nc1nnc(-c2ccco2)s1,9,-2,1,4,0.91,1
COC(=O)c1cccc(NC(=O)Nc2ccc(Cl)c(Cl)c2)c1,-204,0,0.99,10,3*,0.9
CCc1ccc(C(=O)NNC(=O)CN2C(=O)NC(CC)(c3ccccc3)C2=O)cc1 (stereo unspecified),-4,-34,1.3,nt,1,nt
Cc1c(Cl)cccc1NC(=S)NCc1ccccc1Cl,-169,-1,1,-6,2.7*,1.1
COC(=O)C1=C(C)NC(=O)NC1c1ccc(N2CCC(c3ccccc3)=N2)cc1 (stereo unspecified),-119,-21,1.2,-2,2.2*,1
O=C(CNC(=O)c1ccccc1)N=Nc1c(O)[nH]c2ccc(Br)cc12,2,-58,1.6,nt,0.98,nt
O=C(Nc1cccc(-c2cccc(F)c2)c1)C1CCN(Cc2ccc(CO)o2)CC1,-107,-2,1,nt,2.1*,nt
Cc1cccc(NCc2nc3ccccc3n2Cc2ccccc2)c1,-9,2,0.98,i,1.1,9.5*
SMILES,mIAP block,hIAP block,hIAP act,bIAP inh,mIAP activ,bIAP act
COc1ccc(OC)c(NC(=S)NCCCN2CCOCC2)c1,-9,1,0.99,-140,1.1,2.4*
O=C(NCc1cccc2[nH]ccc12)C1CCC(=O)N(CCc2ccc(Cl)cc2)C1 (stereo unspecified),1,10,0.9,nt,0.99,nt
CCNC(=O)COC(=O)c1ccc(-c2nc3ccccc3s2)s1,-8,-5,1.1,-10,1.1,1.1
N#C/C(=C\c1ccc(O)c(O)c1)C(=O)N1CCCC1,19,20,0.8,23,0.81,0.8
COc1ccc(N2CSC3=C(C#N)C(c4cccs4)CC(=O)N3C2)cc1 (stereo unspecified),44*,24,0.76,-10,0.56,1.1
COc1cc(C2c3c(-c4cc(Cl)c(C)cc4O)n[nH]c3C(=O)N2Cc2cccnc2)ccc1O (stereo unspecified),6,-82,1.8,-4,0.94,1
Cc1ccc(N2CCN(C(=O)CCc3nc4ccccc4[nH]3)CC2)c(C)c1,-41,-6,1.1,-166,1.4,2.7*
O=C(NCCc1cccc(Cl)c1)c1cc2ccccc2oc1=O,41*,-3,1,nt,0.59,nt
CCCc1cc(C(=O)Nc2nccs2)cs1,66*,-4,1,12,0.34,0.9
O=C(COC(=O)/C=C/c1ccccc1Cl)NCCNC(=O)COC(=O)/C=C/c1ccccc1Cl,7,10,0.9,nt,0.93,nt
FC(F)Oc1ccc(NC(=S)NC2CCCCCCC2)cc1,-164,-13,1.1,nt,2.6*,nt
COc1ccc(C)cc1NC(=O)COC(=O)c1c(C)nn(-c2ccccc2)c1C,-7,-7,1.1,nt,1.1,nt
Cc1ccccc1NC(=O)CN1C(=O)NC2(CCCCCCC2)C1=O,2,11,0.89,nt,0.98,nt
O=C(N/N=C/c1cc(Br)cc(Br)c1O)c1cccc(S(=O)(=O)N2CCOCC2)c1,41*,-47,1.5,nt,0.59,nt
Cc1ccc(NC(=S)NC2CCSc3ccccc32)cc1 (stereo unspecified),-269,-33,1.3,nt,3.7*,nt
Cc1cc(OCCCCCn2ccnc2)cc(C)c1Cl,-11,-53,1.5,i,1.1,68*
O=S(=O)(c1ccc2c(c1)OCCO2)N1CCC(n2nnc3cc(F)ccc32)CC1,-5,9,0.91,-113,1.1,2.1*
O=C(O)c1ccccc1S(=O)(=O)CC(=O)N1CCCCC1,3,17,0.83,nt,0.97,nt
Cc1ccc(C2(C)NC(=O)N(CC(=O)NNC(=O)c3ccccc3F)C2=O)cc1 (stereo unspecified),11,8,0.92,nt,0.89,nt
OC[C@@H]1[C@@H](c2ccc(F)cc2)C(c2cccc(Cl)c2)=NN1c1ccccc1,-113,nt,nt,nt,2.1*,nt
C[C@H](CO)N1C[C@H](C)[C@H](CN(C)Cc2ccccc2)Oc2ccc(NC(=O)Nc3ccc(F)cc3)cc2C1=O,-120,-4,1,nt,2.2*,nt
CC(=O)c1cccc(NS(=O)(=O)c2ccc(C(=O)Nc3ccccc3)cc2)c1,-10,30,0.7,nt,1.1,nt
Nc1[nH]nc2nc(NCc3ccccc3)c3c(c12)CCN(Cc1ccccc1)C3,-16,-1,1,-370,1.2,4.7*
COc1cccc(OCC(=O)NNC(=O)c2cccs2)c1,41*,4,0.96,-10,0.59,1.1
COc1ccc(OC)c(CN2CCN(C(=O)CCC(=O)c3cccs3)CC2)c1,-4,20,0.8,nt,1,nt

# From PubChem BioAssay
